pCIP destab: lowers stability of the mouse p/CIP coactivator protein; decrease of EGFP signal, % at 10 µM; Q05BA5; AID 1984; hit rate 0.01% among 290,000; F442A p/CIP-EGFP cells, EGFP fluorescence, 16 h;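 active means EGFP signal decrease of at least 30% at 10 µM or well 3 SD below plate mean, unless failing retest; inactive means the rest, including hits failing retest or dose response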
Target sequence (Q05BA5 1-1403): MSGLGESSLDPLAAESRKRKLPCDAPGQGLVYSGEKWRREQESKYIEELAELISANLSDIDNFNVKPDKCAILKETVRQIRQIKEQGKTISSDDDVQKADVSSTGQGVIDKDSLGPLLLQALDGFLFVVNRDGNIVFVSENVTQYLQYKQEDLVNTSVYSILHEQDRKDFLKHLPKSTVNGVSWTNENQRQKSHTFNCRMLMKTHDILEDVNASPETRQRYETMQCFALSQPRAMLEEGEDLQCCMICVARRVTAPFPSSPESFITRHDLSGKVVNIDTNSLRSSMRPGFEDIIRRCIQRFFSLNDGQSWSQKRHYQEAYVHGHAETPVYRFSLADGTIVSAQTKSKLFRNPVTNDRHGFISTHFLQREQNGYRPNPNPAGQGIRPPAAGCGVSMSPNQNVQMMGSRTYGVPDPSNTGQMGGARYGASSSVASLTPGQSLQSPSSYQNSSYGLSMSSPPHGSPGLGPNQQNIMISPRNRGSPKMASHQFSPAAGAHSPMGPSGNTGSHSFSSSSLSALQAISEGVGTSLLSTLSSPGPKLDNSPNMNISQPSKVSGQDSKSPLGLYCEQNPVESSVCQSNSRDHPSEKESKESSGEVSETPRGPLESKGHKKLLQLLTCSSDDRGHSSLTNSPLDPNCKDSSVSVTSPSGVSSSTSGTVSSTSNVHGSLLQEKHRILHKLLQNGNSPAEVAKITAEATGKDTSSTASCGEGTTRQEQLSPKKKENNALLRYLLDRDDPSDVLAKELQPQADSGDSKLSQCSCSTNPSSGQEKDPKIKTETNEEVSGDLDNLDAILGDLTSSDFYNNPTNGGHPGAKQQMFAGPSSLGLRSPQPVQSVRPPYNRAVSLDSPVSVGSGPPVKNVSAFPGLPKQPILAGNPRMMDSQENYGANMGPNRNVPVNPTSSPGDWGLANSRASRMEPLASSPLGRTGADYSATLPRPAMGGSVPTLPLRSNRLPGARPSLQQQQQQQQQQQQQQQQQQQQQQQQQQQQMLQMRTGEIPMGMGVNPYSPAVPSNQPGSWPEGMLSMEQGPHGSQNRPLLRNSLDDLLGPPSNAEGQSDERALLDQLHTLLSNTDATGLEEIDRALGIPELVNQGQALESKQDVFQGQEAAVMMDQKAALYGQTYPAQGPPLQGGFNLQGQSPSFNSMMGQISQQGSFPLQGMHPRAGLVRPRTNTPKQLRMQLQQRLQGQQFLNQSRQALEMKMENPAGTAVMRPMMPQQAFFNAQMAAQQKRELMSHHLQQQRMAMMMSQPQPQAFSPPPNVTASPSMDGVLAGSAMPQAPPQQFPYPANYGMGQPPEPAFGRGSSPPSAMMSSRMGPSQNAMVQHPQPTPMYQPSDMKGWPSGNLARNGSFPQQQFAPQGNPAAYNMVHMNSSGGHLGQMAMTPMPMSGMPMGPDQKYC
Dynein transport: dynein cargo transport inhibition; 3617.4 mouse cells, GR-EGFP nuclear translocation imaging; test concentration mostly 20 µM; stimulated with dexamethasone, 1 µM; active compounds read low; z-score, hits read low; hit rate 0.47% among 220,000;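 active means plate z-score of nuclear minus cytoplasmic receptor signal below a set negative limit, without overly bright fluorescence or cell loss, cut at about -3.5 in these data, passing the limit was not always enough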;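 further: z-score of nuclear minus cytoplasmic ring GR-EGFP intensity difference per well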
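Schedule: 48 h induction, then 1 h compound, then 30 min agonist, 37 °C. Buffer or medium: tetracycline-free induction medium containing charcoal-stripped FBS. Reagent: 1.0 µM final dexamethasone stimulus. Evaluation: nuclear versus cytoplasmic GR-EGFP signal, averaged per well. Signal: high-content fluorescence imaging after fixation.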
XBP1 UPR activ: activators of adaptive arm of unfolded protein response (XBP1). CHO-XBP1 luciferase reporter, IRE1-XBP1 UPR activation, luminescence; percent of tunicamycin response, DMSO as zero. activation, % at 20 µM. hit rate 0.33% among 330,000. AID 463104;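 active means versus positive control, 20 µM dose yields 30% or more activation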;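 further: 100% = tunicamycin at 10 µg/mL and 0% = DMSO only wells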
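Material: CHO-XBP1 cells stably carrying IRE1-XBP1-driven luciferase reporter / Amount: 1000 cells per well / Compound: 20 µM, 1% DMSO / Times: 6 h treatment, 37 °C / Detection: luciferase luminescence / Measure: % activation of reporter signal versus tunicamycin and DMSO controls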
CHOP UPR activ: apoptotic UPR (CHOP) activation; CHO-CHOP luciferase reporter, luminescence; percent of tunicamycin response over DMSO baseline; activation, % at 10 µM; hit rate 0.34% among 330,000; AID 449763;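 active means at 10 µM dose, activation of 40% or more, normalized to positive control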;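 further: 100% = tunicamycin at 10 µg/mL and 0% = DMSO alone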
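System: CHO-CHOP luciferase reporter cell line; amount: 500 cells/well; buffer or medium: F12 medium containing 10% fetal bovine serum; incubation: 6 h compound exposure at 37 °C after overnight seeding; measured by: luciferase luminescence after 10 min with Steady-Glo reagent; evaluation: % reporter activation, DMSO baseline versus tunicamycin full activation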
B2AR ag: activates human beta-2 adrenergic receptor causing internalization; P07550; Am2.2-beta2AR cells, FAP receptor internalization, flow cytometry; response, % (concentration not given with the values); hit rate 0.43% among 340,000; AID 504454;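 active means response above a set limit, near 3 SD of response in nonfluorescent compounds, cut at about 42% in these data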
CHOP inhibitor: blocks CHOP induction under ER stress. CHO-K1 CHOP-promoter luciferase, tunicamycin-induced, 15-18 h. inhibition, % at 10 µM. hit rate 3.8% among 220,000. AID 2732;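 active means compounds that reduced the stress-induced luciferase reporter signal by more than about 70% of percent inhibition, limit read from the data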;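 further: 0% = tunicamycin plus vehicle and 100% = wells without tunicamycin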
* marks the source's active call; other numbers are inactive results; nt = not tested or not shown. The full list was thinned out, with hits kept by preference.

SMILES	pCIP destab	Dynein transport	XBP1 UPR activ	CHOP UPR activ	B2AR ag	CHOP inhibitor
Cc1cc(C)cc(NC(=O)Cn2c(=O)oc3cc(S(=O)(=O)N4CC(C)CC(C)C4)ccc32)c1 (stereo unspecified)	-12	-0.079	-4	2	13	83*
Cc1nc(/C=C/c2ccccc2)[nH]c(=O)c1-c1ccccc1	4	-0.54	-2	5	-9	33
CCn1cc(C(=O)N[C@H](C(=O)NC(C)(C)CO)C(C)C)c(=O)c2cc3c(cc21)OCO3	9	nt	-2	0	2	nt
Oc1c(Br)cc(Br)cc1/C=N/c1nc2c(s1)CCCC2	nt	0.21	0	-3	32	86*
COc1cc(C(=O)NC(=S)NC(C)C)cc(OC)c1OC	-12	0.018	2	-2	78*	-20
Cc1ccc(S(=O)(=O)c2nc(Nc3ccccc3)sc2Cl)cc1	-14	0.37	nt	nt	-7	73*
CC(C)Sc1ncnc2c1oc1ccccc12	-10	2.8	7	11	-18	75*
Oc1c(C=Nc2ccccc2)sc(=S)n1Cc1ccccc1	-23	0.74	1	-1	-5	80*
CCN1/C(=C/c2sc(-c3ccccc3C)c[n+]2C)Sc2ccccc21	-8	-1	nt	nt	-4	81*
O=C(c1ccccc1)c1ccc(O)cc1O	-73	0.99	2	0	-15	16
CCOc1ccc(NC(=O)CCCc2cc(-c3ccc(OCC)cc3)on2)cc1	-7	0.66	-4	-4	0	83*
CCCCN(CC)c1nc(-c2ccncc2)nc2ccccc12	-10	0.076	0	0	11	80*
CCOC(=O)c1sc(NC(=O)c2ccc(CC)s2)nc1C	-7	-1.1	3	3	-4	71*
O=C(CSc1nc2sc3c(c2c(=O)n1-c1ccccc1)CCCC3)NCc1ccco1	-3	-0.87	-1	-1	-2	84*
CN1CCN(CC(=O)N2c3ccccc3C(C)(c3ccccc3)CC2(C)C)CC1 (stereo unspecified)	5	-0.41	2	-1	8	15
Cc1ccc(S(=O)(=O)NCCC(=O)NCC(c2ccco2)N2CCCCC2)cc1C (stereo unspecified)	nt	nt	-3	3	-2	nt
Cc1ccc(S(=O)(=O)N2CCCC2)cc1C(=O)NCCOc1ccccc1	nt	nt	-1	-3	8	nt
CCOC(=O)c1c(C2COc3ccccc3O2)csc1N (stereo unspecified)	-3	-0.43	4	-2	-7	84*
Cc1nc(CSc2ccc(Cl)cc2)cc(NCc2ccccc2)n1	-11	-0.78	-2	3	-3	91*
COc1ccc(CN(C(=S)Nc2ccccc2)C2CC(=O)N(c3ccccc3)C2=O)cc1 (stereo unspecified)	-2	-0.81	6	0	1	2
CC(C)NS(=O)(=O)c1ccc(OCC(=O)N2CCN(c3ccccc3)CC2)cc1	7	1.4	0	-1	6	-8
Cc1c(NC(=O)CN2CCN(c3cccc(Cl)c3)CC2)c(=O)n(-c2ccccc2)n1C	-5	-0.44	-2	-2	-4	15
CCOc1cccc(CNCCO)c1OCc1ccc(Cl)cc1	0	0.36	-2	0	5	30
COc1ccc(C(=O)O/N=C2\C(=O)N(C)c3ccccc32)cc1	nt	nt	-2	1	6	nt
CO/N=C(\Cn1ncc(N2CCCC2)c(Br)c1=O)c1ccc(Cl)cc1	-6	-0.71	-3	-2	-15	42
SMILES	pCIP destab	Dynein transport	XBP1 UPR activ	CHOP UPR activ	B2AR ag	CHOP inhibitor
CC(C)(C)OC(=O)N1CCC(C(=O)Nc2cccc(C(=O)NCc3ccccc3)c2)CC1	nt	nt	nt	nt	3	nt
Cc1ccc(S(=O)(=O)N2CCN(C(C(=O)Nc3ccc(F)cc3)c3ccccc3)CC2)cc1 (stereo unspecified)	-5	0.14	nt	nt	3	19
CC1(C)Cc2ccccc2-c2nnc(SCC(=O)N3CCc4ccccc43)n21	-22	-0.089	2	0	-7	77*
CC(C)C[C@H](NC(=O)c1nc[nH]c1C(=O)NCC(=O)OC(C)(C)C)C(=O)OC(C)(C)C	3	0.59	1	-2	-5	84*
COc1ccc(N2CCN(CC(=O)Nc3ncc(C)s3)CC2)cc1	-2	nt	-5	1	4	nt
O=C(Nc1ccc(F)cc1)c1nc(S(=O)(=O)Cc2ccccc2)ncc1Cl	-23	nt	-11	-9	7	nt
CCOC(=O)c1sc(Nc2nc3cc4c(cc3s2)OCO4)cc1C	-2	-0.81	4	5	-1	98*
COc1ccc(S(=O)(=O)N2CCN(C(=O)N3CCOCC3)C2C)cc1 (stereo unspecified)	-7	nt	3	2	-6	nt
COc1ccc(Cn2c(=O)c3c(nc(NCCO)n3C)n(C)c2=O)cc1	-9	0.18	-4	-1	-2	22
O=C(NC(=S)Nc1ccc2c(c1)C(=O)c1ccccc1C2=O)c1ccc(F)cc1	-2	-0.27	41*	15	nt	-14
O=S(=O)(NCCSc1ccccc1)c1ccc(F)cc1	0	0.37	-3	-2	-1	91*
CCc1ccccc1S(=O)(=O)Cc1ccc(C(=O)NCc2ccc3c(c2)OCO3)o1	-4	-0.89	-2	0	-1	87*
COc1cc(CC(=O)OCC(=O)N(C)C2CCCCC2)cc(OC)c1OC	nt	nt	4	1	-6	nt
CCOc1ccccc1OCCOc1ccccc1CC	-7	0.052	-4	-2	7	76*
CCc1nnc(SCC(=O)NC2CCCC2)nc1CC	-6	1.4	0	-2	-2	74*
Cc1ccccc1/C=C1\CCCc2ccccc2C1=O	20	-0.0025	1	3	3	49
N#Cc1cc(C(=O)c2cc(Cl)ccc2O)cn(-c2ccccc2)c1=O	-2	-0.37	-2	-1	0	14
O=C(CCc1nnc(C2CCCCC2)o1)NCc1cccc(-n2cccn2)c1	2	-0.69	1	5	-20	6
O=C(Cn1c(=O)oc2cc(S(=O)(=O)N3CCCC3)ccc21)N1CCc2ccccc2C1	-6	0.54	-2	-1	10	85*
Cc1ccccc1CN1CCC(Oc2ccc(C(=O)N3CCCC3)cc2)CC1	-1	nt	1	0	5	nt
O=C(Cc1cccc2ccccc12)Nc1ccc(-c2cc3ccccc3oc2=O)cc1	-11	-0.45	-10	-6	-6	81*
CCOC(=O)c1sc2ccccc2c1NC(=O)c1coc2ccccc2c1=O	-3	-0.35	8	7	-3	21
O=c1cc(O)nc(SCc2ccccc2)n1-c1ccc(Cl)cc1	12	0.74	-1	0	1	5
